Reference: ChEMBL document CHEMBL4043283, “Discovery and Preclinical Development of IIIM-290, an Orally Active Potent Cyclin-Dependent Kinase Inhibitor” (J Med Chem, 2018)
In brackets after ≈: the same amount, converted by molar mass.

How the values were obtained:
[1] = Half life in Sprague-Dawley rat at 3 mg/kg, po by LC-MS/MS analysis; type: ADME, organism-based; conditions: in vivo
Caco-2 = experiment: Growth inhibition of human Caco2 cells at 10 uM after 48 hrs by MTT assay relative to control; type: functional; conditions: Caco-2, 48 h, read-out: GI
Summary of the method: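 Single-concentration primary screen at 10 μM by MTT assay. Cells were NCI-sourced cancer lines grown in appropriate medium at 37 °C, 95% humidity, 5% CO2. Growth inhibition is expressed relative to control.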

[2] = Pancreas to plasma partition coefficient, Kp of the compound in BALB/c mouse at 30 mg/kg, po measured at 1 hr; type: ADME, organism-based; conditions: pancreas and plasma
Mus musculus = experiment: Toxicity in CD1 nude mouse xenografted with human HCT116 cells assessed as mortality at 50 mg/kg, po qd administered on day 10 to 25 post tumor inoculation; type: organism-based; conditions: in vivo
[3] = Pancreas to plasma partition coefficient, Kp of the compound in Sprague-Dawley rat at 30 mg/kg, po measured at 0.5 hrs; type: ADME, organism-based; conditions: pancreas and plasma
[4] = Thermodynamic equilibrium solubility of compound in SIF at pH 6.8 after 5 hrs by shake flask method; type: physicochemical; conditions: read-out: Therm_solubility

**Q.** With `CN1CC[C@H](c2c(O)cc(O)c3c(=O)cc(/C=C/c4c(Cl)cccc4Cl)oc23)[C@H](O)C1` as the molecule, how does the half-life [1] read?
**A.** 4.67 h

**Q.** What about the inhibition of growth at 10 µM (Caco-2) of the same molecule?
**A.** 68%

**Q.** And the Kp at 1 h [2]?
**A.** 24.4

**Q.** What about the Activity (Mus musculus) of the same molecule?
**A.** Non-Toxic

**Q.** What about the Kp at 0.5 h [3] of the same molecule?
**A.** 5.3

**Q.** And the solubility thermodynamic at 5 h [4]?
**A.** 2.18 µg/mL (≈ 4.72 µM)
